One assay is filed under the species Mus musculus. Put plainly: Analgesic activity in Swiss mouse assessed as reaction time after 60 mins by hot plate test. It is filed as functional.
Settings: not given
Summed up:
(§1)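 Swiss mice of both sexes, 25–30 g, were housed at 22 ± 1 °C on a 12 h light/dark cycle with free access to diet and water. Hot-plate testing followed Turner's method.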
A general note: In hot-plate and tail-flick tests a longer latency is read as antinociception.
For the molecule `NNc1nc2nc3c(c(-c4ccc(Cl)cc4)c2c(=O)[nH]1)CCC/C3=C\c1ccc(Cl)cc1`, the Activity is 4.067 s.

For the molecule `CC(=O)Oc1ccccc1C(=O)O` [ASPIRIN], the Activity is 7.683 s.

Turning to `O=c1c2c(-c3ccc(Cl)cc3)c3c(nc2nc2[nH]nc([C@H](O)[C@H](O)[C@H](O)CO)n12)/C(=C/c1ccc(Cl)cc1)CCC3`, the Activity was found to be 5.35 s.

The next assay deals with Rattus norvegicus. As to the kind of experiment: Antiinflammatory activity in Sprague-Dawley rat assessed as inhibition of carrageenan-induced paw edema after 3 hrs. It is filed as functional.
Settings: not given
Summed up: (§2)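 Adult female Sprague-Dawley rats, 150–180 g, were used (n = 6 per group). Paw volume increase after carrageenan was read at 1, 2, 3 and 4 h. % edema inhibition was calculated against untreated controls. The reference drug was given orally at 10 mg/kg as an aqueous suspension.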
A general note: Carrageenan injected into the paw causes an acute inflammation.
In the case of `NNc1nc2nc3c(c(-c4ccc(Cl)cc4)c2c(=O)[nH]1)CCC/C3=C\c1ccc(Cl)cc1`, the “inhibition (INH)” value is given as 37.68%.

Regarding `O=c1c2c(-c3ccc(Cl)cc3)c3c(nc2nc2[nH]nc([C@H](O)[C@H](O)[C@H](O)CO)n12)/C(=C/c1ccc(Cl)cc1)CCC3`, the “inhibition (INH)” value was 39.06%.

The test system of another assay is Rattus norvegicus. Put plainly: Antiinflammatory activity in Sprague-Dawley rat assessed as inhibition of carrageenan-induced paw edema after 4 hrs. It is filed as functional.
Settings: not given
Summed up: as §2
Regarding `NNc1nc2nc3c(c(-c4ccc(Cl)cc4)c2c(=O)[nH]1)CCC/C3=C\c1ccc(Cl)cc1`, the “inhibition (INH)” value turned out to be 35.19%.

As to `O=c1c2c(-c3ccc(Cl)cc3)c3c(nc2nc2[nH]nc([C@H](O)[C@H](O)[C@H](O)CO)n12)/C(=C/c1ccc(Cl)cc1)CCC3`, the “inhibition (INH)” value was found to be 39.81%.

The next assay has as its system Pseudomonas aeruginosa. Put plainly: Antibacterial activity against Pseudomonas aeruginosa ATCC 10145 at 100 ug/disk after 24 to 48 hrs by agar disk diffusion method. It is filed as functional. Particulars: read-out: DIZ. In short, it runs like this:
(§3)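 Agar disc diffusion used sterile 5 mm filter-paper discs loaded with 100 µg per disc, with DMSO as solvent. Plates were incubated 24–28 h at 37 °C and inhibition zone diameters measured: 6–10 mm slight, 11–15 mm moderate, >15 mm high. For MIC, discs carried varying amounts, and MIC was the lowest amount giving no visible growth.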
(Agar diffusion results depend on both activity and mobility in agar.)
As to `NNc1nc2nc3c(c(-c4ccc(Cl)cc4)c2c(=O)[nH]1)CCC/C3=C\c1ccc(Cl)cc1`, the zone of inhibition at 100 µg/disc is 20 mm.

Regarding `O=c1c2c(-c3ccc(Cl)cc3)c3c(nc2nc2[nH]nc([C@H](O)[C@H](O)[C@H](O)CO)n12)/C(=C/c1ccc(Cl)cc1)CCC3`, the zone of inhibition at 100 µg/disc came to 18 mm.

Tested on in a further assay: not listed separately
As to the kind of experiment: Antioxidant activity assessed as inhibition of ABTS-oxidation in 0.1 M phosphate buffer at pH 7.
Settings: not given
It is filed as functional. In short, it runs like this:
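ABTS (60 µM, 2 mL) was mixed with MnO2 (25 mg/mL) in 0.1 M phosphate buffer pH 7, then shaken, centrifuged and filtered. Radical solution A734 was set to about 0.5. MeOH/buffer served as negative control.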
The inhibition is how much of the control response was suppressed. Consider `NNc1nc2nc3c(c(-c4ccc(Cl)cc4)c2c(=O)[nH]1)CCC/C3=C\c1ccc(Cl)cc1`, for which the inhibition was determined as 59.3%.

In the case of `O=c1c2c(-c3ccc(Cl)cc3)c3c(nc2nc2[nH]nc([C@H](O)[C@H](O)[C@H](O)CO)n12)/C(=C/c1ccc(Cl)cc1)CCC3`, the inhibition was 68.8%.

The next assay has as its system Rattus norvegicus. As to the kind of experiment: Antiinflammatory activity in Sprague-Dawley rat assessed as inhibition of carrageenan-induced paw edema after 1 hr.
Settings: not given
It counts as functional. Summed up: as §2
As for `NNc1nc2nc3c(c(-c4ccc(Cl)cc4)c2c(=O)[nH]1)CCC/C3=C\c1ccc(Cl)cc1`, the “inhibition (INH)” value was 34.38%.

Regarding `O=c1c2c(-c3ccc(Cl)cc3)c3c(nc2nc2[nH]nc([C@H](O)[C@H](O)[C@H](O)CO)n12)/C(=C/c1ccc(Cl)cc1)CCC3`, the “inhibition (INH)” value came out at 46.88%.

The next assay concerns Candida albicans. Put plainly: Antimicrobial activity against Candida albicans ATCC 14053 at 100 ug/disk after 5 days by agar disk diffusion method. It is filed as functional. As to conditions: ATCC 14053, 120 h, read-out: DIZ.
As for `NNc1nc2nc3c(c(-c4ccc(Cl)cc4)c2c(=O)[nH]1)CCC/C3=C\c1ccc(Cl)cc1`, the zone of inhibition at 100 µg/disc worked out at 13 mm.

Regarding `O=c1c2c(-c3ccc(Cl)cc3)c3c(nc2nc2[nH]nc([C@H](O)[C@H](O)[C@H](O)CO)n12)/C(=C/c1ccc(Cl)cc1)CCC3`, the zone of inhibition at 100 µg/disc was 13 mm.

A further assay has as its system Nucleic Acid. Put plainly: Inhibition of bleomycin-induced DNA damage assessed as absorbance at 532 nm after 1 hr at 37 degC. It is filed as nucleic-acid assay.
Settings: not given
In short, it runs like this: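 The 0.5 mL reaction contained calf thymus DNA (0.5 mg/mL), bleomycin sulfate (0.05 mg/mL), MgCl2 (5 mM), FeCl3 (50 µM) and compound at varying concentrations. After 1 h at 37 °C, the reaction was stopped with EDTA. TBA (1%) and HCl (25%) were added, followed by 10 min at 80 °C. After centrifugation, DNA damage was read as A532.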
Consider `O=c1c2c(-c3ccc(Cl)cc3)c3c(nc2nc2[nH]nc([C@H](O)[C@H](O)[C@H](O)CO)n12)/C(=C/c1ccc(Cl)cc1)CCC3`, for which the deltaA came to 0.045.

For a further assay, the system named is Rattus norvegicus. Put plainly: Antiinflammatory activity in Sprague-Dawley rat assessed as inhibition of carrageenan-induced paw edema after 2 hrs.
Settings: not given
It counts as functional. In short, it runs like this:
as §2
`NNc1nc2nc3c(c(-c4ccc(Cl)cc4)c2c(=O)[nH]1)CCC/C3=C\c1ccc(Cl)cc1`: the “inhibition (INH)” value is recorded as 34%.

For the molecule `O=c1c2c(-c3ccc(Cl)cc3)c3c(nc2nc2[nH]nc([C@H](O)[C@H](O)[C@H](O)CO)n12)/C(=C/c1ccc(Cl)cc1)CCC3`, the “inhibition (INH)” value is 40.58%.

The species named for another assay is Mus musculus. As to the kind of experiment: Analgesic activity in Swiss mouse assessed as reaction time after 30 mins by hot plate test. It is filed as functional.
Settings: not given
Summed up:
as §1
For the molecule `NNc1nc2nc3c(c(-c4ccc(Cl)cc4)c2c(=O)[nH]1)CCC/C3=C\c1ccc(Cl)cc1`, the Activity is 3.7 s.

As for `CC(=O)Oc1ccccc1C(=O)O` [ASPIRIN], the Activity was found to be 5.1 s.

Turning to `O=c1c2c(-c3ccc(Cl)cc3)c3c(nc2nc2[nH]nc([C@H](O)[C@H](O)[C@H](O)CO)n12)/C(=C/c1ccc(Cl)cc1)CCC3`, the Activity came out at 3.55 s.

The species entered for another assay is Mus musculus. As to the kind of experiment: Analgesic activity in Swiss mouse assessed as reaction time after 90 mins by hot plate test. It is filed as functional.
Settings: not given
In short, it runs like this:
as §1
For the molecule `NNc1nc2nc3c(c(-c4ccc(Cl)cc4)c2c(=O)[nH]1)CCC/C3=C\c1ccc(Cl)cc1`, the Activity is on record as 6.617 s.

In the case of `CC(=O)Oc1ccccc1C(=O)O` [ASPIRIN], the Activity is recorded as 8.65 s.

Take `O=c1c2c(-c3ccc(Cl)cc3)c3c(nc2nc2[nH]nc([C@H](O)[C@H](O)[C@H](O)CO)n12)/C(=C/c1ccc(Cl)cc1)CCC3`: the Activity is on record as 6.667 s.

A further assay deals with Escherichia coli. As to the kind of experiment: Antibacterial activity against Escherichia coli ATCC 23566 at 100 ug/disk after 24 to 48 hrs by agar disk diffusion method. It is filed as functional. Particulars: read-out: DIZ. Summed up:
as §3
Consider `NNc1nc2nc3c(c(-c4ccc(Cl)cc4)c2c(=O)[nH]1)CCC/C3=C\c1ccc(Cl)cc1`, for which the zone of inhibition at 100 µg/disc came to 22 mm.

For `O=c1c2c(-c3ccc(Cl)cc3)c3c(nc2nc2[nH]nc([C@H](O)[C@H](O)[C@H](O)CO)n12)/C(=C/c1ccc(Cl)cc1)CCC3`, the zone of inhibition at 100 µg/disc is 18 mm.

The subject of the next assay is Staphylococcus aureus. Put plainly: Antibacterial activity against Staphylococcus aureus ATCC 25923 at 100 ug/disk after 24 to 48 hrs by agar disk diffusion method. It is filed as functional. As to conditions: read-out: DIZ. In short, it runs like this: as §3
With `NNc1nc2nc3c(c(-c4ccc(Cl)cc4)c2c(=O)[nH]1)CCC/C3=C\c1ccc(Cl)cc1`, the zone of inhibition at 100 µg/disc was 18 mm.

For the molecule `O=c1c2c(-c3ccc(Cl)cc3)c3c(nc2nc2[nH]nc([C@H](O)[C@H](O)[C@H](O)CO)n12)/C(=C/c1ccc(Cl)cc1)CCC3`, the zone of inhibition at 100 µg/disc turned out to be 22 mm.

Tested on in a further assay: not listed separately
Put plainly: Antioxidant activity in Sprague-Dawley rat erythrocytes assessed as ABTS-induced hemolysis after 1 hr. It counts as functional, Erythrocyte.
Settings: not given
Further details: concentration or dose not given beside the values.
For `NNc1nc2nc3c(c(-c4ccc(Cl)cc4)c2c(=O)[nH]1)CCC/C3=C\c1ccc(Cl)cc1`, the Activity turned out to be 5.45%.

Consider `O=c1c2c(-c3ccc(Cl)cc3)c3c(nc2nc2[nH]nc([C@H](O)[C@H](O)[C@H](O)CO)n12)/C(=C/c1ccc(Cl)cc1)CCC3`, for which the Activity worked out at 3.42%.

For a further assay, the system named is Aspergillus fumigatus. Put plainly: Antimicrobial activity against Aspergillus fumigatus ATCC 96918 at 100 ug/disk after 5 days by agar disk diffusion method. As to conditions: ATCC 96918, 120 h, read-out: DIZ. It is filed as functional.
On to `NNc1nc2nc3c(c(-c4ccc(Cl)cc4)c2c(=O)[nH]1)CCC/C3=C\c1ccc(Cl)cc1`, for which the zone of inhibition at 100 µg/disc amounted to 11 mm.

For the molecule `O=c1c2c(-c3ccc(Cl)cc3)c3c(nc2nc2[nH]nc([C@H](O)[C@H](O)[C@H](O)CO)n12)/C(=C/c1ccc(Cl)cc1)CCC3`, the zone of inhibition at 100 µg/disc came to 13 mm.

The values above are taken from ChEMBL document CHEMBL1137720, “New acyclic nucleosides analogues as potential analgesic, anti-inflammatory, anti-oxidant and anti-microbial derived from pyrimido[4,5-b]quinolines” (2009).
